Data reported in ChEMBL document CHEMBL3877325, “Novel salicylanilides from 4,5-dihalogenated salicylic acids: Synthesis, antimicrobial activity and cytotoxicity” (Bioorg Med Chem, 2017).
Converted amounts (≈) assume the structure as drawn.

Legend:
Mycobacterium kansasii [1] = assay: Antimycobacterial activity against Mycobacterium kansasii isolate 6509/96 after 21 days by micromethod; assay type: functional; details: isolate 6509/96, 504 h
Method in brief: (§1)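 MIC in Šula's semisynthetic medium at 37 °C, read after 7, 14 and 21 days. Inoculum is strain dilution 10^-4; 235/80 is a collection strain and 6509/96 a clinical isolate. Compounds are added as DMSO solutions at 500, 250, 125, 62.5, 32, 16, 8, 4, 2, 1 and 0.5 µM. INH (in sterile water) and PAS are the reference drugs.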

Mycobacterium avium [2] = assay: Antimycobacterial activity against Mycobacterium avium My 330/80 after 14 days by micromethod; assay type: functional; details: My 330/80, 336 h
Method in brief: (§2)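 M. avium My 330/80 (collection strain) inoculated at 10^-5 dilution into Šula's semisynthetic medium. Compounds added from DMSO solutions at 500, 250, 125, 62.5, 32, 16, 8, 4, 2, 1 and 0.5 µM. MIC determined by micromethod at 37 °C, read after 14 and 21 days.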

Mycobacterium avium [3] = assay: Antimycobacterial activity against Mycobacterium avium My 330/80 after 21 days by micromethod; assay type: functional; details: My 330/80, 504 h; method in brief: as §2
Mycobacterium kansasii [4] = assay: Antimycobacterial activity against Mycobacterium kansasii isolate 6509/96 after 14 days by micromethod; assay type: functional; details: isolate 6509/96, 336 h; method in brief: as §1
Mycobacterium kansasii [5] = assay: Antimycobacterial activity against Mycobacterium kansasii isolate 235/80 after 14 days by micromethod; assay type: functional; details: isolate 235/80, 336 h; method in brief: as §1
[6] = tested on: Mycobacterium tuberculosis; assay: Antimycobacterial activity against Mycobacterium tuberculosis H37Rv My 331/88 after 21 days by micromethod; assay type: functional; details: H37Rv My 331/88, 504 h
Method in brief: (§3)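 MIC micromethod in Šula's semisynthetic medium at 37 °C, read after 14 and 21 days. Compounds added as DMSO solutions at 500 down to 0.5 µM (twofold-type series: 500, 250, 125, 62.5, 32, 16, 8, 4, 2, 1, 0.5 µM). Isoniazid standard given in sterile water.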

Mycobacterium kansasii [7] = assay: Antimycobacterial activity against Mycobacterium kansasii isolate 6509/96 after 7 days by micromethod; assay type: functional; details: isolate 6509/96, 168 h; method in brief: as §1
[8] = tested on: Mycobacterium tuberculosis; assay: Antimycobacterial activity against Mycobacterium tuberculosis H37Rv My 331/88 after 14 days by micromethod; assay type: functional; details: H37Rv My 331/88, 336 h; method in brief: as §3
[9] = Cytotoxicity against human HepG2 cells assessed as reduction in cell viability after 24 hrs by MTS assay; assay type: toxicity, cell-based
Method in brief: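 HepG2 cells (passages 33-37) are grown in MEM with 10% FBS, L-glutamine and non-essential amino acids. They are seeded at 1 × 10^4 cells/well and treated next day with 0.1-100 µM in triplicate for 24 h at 37 °C, 5% CO2. MTS reagent is added for 2 h and A490 read.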

Mycobacterium kansasii [10] = assay: Antimycobacterial activity against Mycobacterium kansasii isolate 235/80 after 7 days by micromethod; assay type: functional; details: isolate 235/80, 168 h; method in brief: as §1
Mycobacterium kansasii [11] = assay: Antimycobacterial activity against Mycobacterium kansasii isolate 235/80 after 21 days by micromethod; assay type: functional; details: isolate 235/80, 504 h; method in brief: as §1
[12] = Selectivity index, ratio of IC50 for human HepG2 cells to MIC for Mycobacterium tuberculosis H37Rv after 21 days; assay type: toxicity, cell-based; details: HepG2 cells versus Mycobacterium tuberculosis H37Rv, read-out: Selectivity Index
Method in brief: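 HepG2 cells (passages 33-37) seeded at 1 × 10^4 per well and treated next day with 0.1–100 µM in triplicate. After 24 h at 37 °C, 5% CO2, MTS reagent added for 2 h and absorbance read at 490 nm. IC50 taken from viability relative to untreated control, then divided by the 21-day H37Rv MIC.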

Row | Compound | MIC (Mycobacterium kansasii [1]) | MIC (Mycobacterium avium [2]) | MIC (Mycobacterium avium [3]) | MIC (Mycobacterium kansasii [4]) | MIC (Mycobacterium kansasii [5]) | MIC [6] | MIC (Mycobacterium kansasii [7]) | MIC [8] | IC50 at 24 h [9] | MIC (Mycobacterium kansasii [10]) | MIC (Mycobacterium kansasii [11]) | selectivity ratio at 504 h [12]
1 | O=C(Nc1cc(C(F)(F)F)cc(C(F)(F)F)c1)c1ccc(Br)cc1O | 16 µM (≈ 6.85 µg/mL) | 32 µM (≈ 13.7 µg/mL) | 32 µM (≈ 13.7 µg/mL) | 16 µM (≈ 6.85 µg/mL) | 8 µM (≈ 3.43 µg/mL) | 4 µM (≈ 1.71 µg/mL) | 8 µM (≈ 3.43 µg/mL) | 2 µM (≈ 0.856 µg/mL) | 8.08 µM | 8 µM (≈ 3.43 µg/mL) | 16 µM (≈ 6.85 µg/mL) | 2.02
2 | O=C(Nc1ccc(Br)cc1)c1cc(Cl)c(Br)cc1O | 8 µM (≈ 3.24 µg/mL) | 32 µM (≈ 13 µg/mL) | 32 µM (≈ 13 µg/mL) | 8 µM (≈ 3.24 µg/mL) | 8 µM (≈ 3.24 µg/mL) | 2 µM (≈ 0.811 µg/mL) | 4 µM (≈ 1.62 µg/mL) | 2 µM (≈ 0.811 µg/mL) | 9.78 µM | 4 µM (≈ 1.62 µg/mL) | 8 µM (≈ 3.24 µg/mL) | 4.89
3 | O=C(Nc1cc(C(F)(F)F)cc(C(F)(F)F)c1)c1cc(Cl)c(Br)cc1O | 8 µM (≈ 3.7 µg/mL) | 32 µM (≈ 14.8 µg/mL) | 32 µM (≈ 14.8 µg/mL) | 8 µM (≈ 3.7 µg/mL) | 8 µM (≈ 3.7 µg/mL) | 2 µM (≈ 0.925 µg/mL) | 8 µM (≈ 3.7 µg/mL) | 2 µM (≈ 0.925 µg/mL) | 4.8 µM | 8 µM (≈ 3.7 µg/mL) | 8 µM (≈ 3.7 µg/mL) | 2.4
4 | O=C(Nc1ccc(Cl)c(Cl)c1)c1ccc(Br)cc1O | 8 µM (≈ 2.89 µg/mL) | 16 µM (≈ 5.78 µg/mL) | 16 µM (≈ 5.78 µg/mL) | 4 µM (≈ 1.44 µg/mL) | 4 µM (≈ 1.44 µg/mL) | 2 µM (≈ 0.722 µg/mL) | 4 µM (≈ 1.44 µg/mL) | 1 µM (≈ 0.361 µg/mL) | 17.7 µM | 4 µM (≈ 1.44 µg/mL) | 4 µM (≈ 1.44 µg/mL) | 8.84
5 | O=C(Nc1ccc(C(F)(F)F)cc1)c1cc(Br)c(Br)cc1O | 4 µM (≈ 1.76 µg/mL) | 32 µM (≈ 14 µg/mL) | 62.5 µM (≈ 27.4 µg/mL) | 4 µM (≈ 1.76 µg/mL) | 4 µM (≈ 1.76 µg/mL) | 2 µM (≈ 0.878 µg/mL) | 4 µM (≈ 1.76 µg/mL) | 2 µM (≈ 0.878 µg/mL) | 6.25 µM | 4 µM (≈ 1.76 µg/mL) | 4 µM (≈ 1.76 µg/mL) | 3.13
6 | O=C(Nc1ccc(Cl)c(Cl)c1)c1cc(Cl)c(Br)cc1O | 8 µM (≈ 3.16 µg/mL) | 125 µM (≈ 49.4 µg/mL) | 125 µM (≈ 49.4 µg/mL) | 8 µM (≈ 3.16 µg/mL) | 8 µM (≈ 3.16 µg/mL) | 4 µM (≈ 1.58 µg/mL) | 8 µM (≈ 3.16 µg/mL) | 2 µM (≈ 0.791 µg/mL) | 11.1 µM | 8 µM (≈ 3.16 µg/mL) | 8 µM (≈ 3.16 µg/mL) | 2.76
7 | O=C(Nc1ccc(Br)cc1)c1cc(Br)c(Br)cc1O | 8 µM (≈ 3.6 µg/mL) | 32 µM (≈ 14.4 µg/mL) | 32 µM (≈ 14.4 µg/mL) | 8 µM (≈ 3.6 µg/mL) | 8 µM (≈ 3.6 µg/mL) | 4 µM (≈ 1.8 µg/mL) | 8 µM (≈ 3.6 µg/mL) | 4 µM (≈ 1.8 µg/mL) | 17.9 µM | 4 µM (≈ 1.8 µg/mL) | 8 µM (≈ 3.6 µg/mL) | 4.47
8 | O=C(Nc1ccc(C(F)(F)F)cc1)c1cc(Cl)c(Br)cc1O | 4 µM (≈ 1.58 µg/mL) | 32 µM (≈ 12.6 µg/mL) | 32 µM (≈ 12.6 µg/mL) | 4 µM (≈ 1.58 µg/mL) | 4 µM (≈ 1.58 µg/mL) | 2 µM (≈ 0.789 µg/mL) | 4 µM (≈ 1.58 µg/mL) | 1 µM (≈ 0.395 µg/mL) | 6.52 µM | 4 µM (≈ 1.58 µg/mL) | 4 µM (≈ 1.58 µg/mL) | 3.26
9 | O=C(Nc1ccc(Cl)c(Cl)c1)c1cc(Br)c(Br)cc1O | 8 µM (≈ 3.52 µg/mL) | 62.5 µM (≈ 27.5 µg/mL) | 62.5 µM (≈ 27.5 µg/mL) | 8 µM (≈ 3.52 µg/mL) | 8 µM (≈ 3.52 µg/mL) | 4 µM (≈ 1.76 µg/mL) | 8 µM (≈ 3.52 µg/mL) | 2 µM (≈ 0.88 µg/mL) | 7.96 µM | 8 µM (≈ 3.52 µg/mL) | 8 µM (≈ 3.52 µg/mL) | 1.99
10 | O=C(Nc1cc(C(F)(F)F)cc(C(F)(F)F)c1)c1cc(Br)c(Br)cc1O | 8 µM (≈ 4.06 µg/mL) | 16 µM (≈ 8.11 µg/mL) | 32 µM (≈ 16.2 µg/mL) | 8 µM (≈ 4.06 µg/mL) | 8 µM (≈ 4.06 µg/mL) | 2 µM (≈ 1.01 µg/mL) | 8 µM (≈ 4.06 µg/mL) | 2 µM (≈ 1.01 µg/mL) | 3 µM | 4 µM (≈ 2.03 µg/mL) | 8 µM (≈ 4.06 µg/mL) | 1.5
11 | Nc1ccc(C(=O)O)c(O)c1 [AMINOSALICYLIC ACID] | 500 µM (≈ 76.6 µg/mL) | 32 µM (≈ 4.9 µg/mL) | 125 µM (≈ 19.1 µg/mL) | 125 µM (≈ 19.1 µg/mL) | 1000 µM (≈ 153 µg/mL) | 62.5 µM (≈ 9.57 µg/mL) | 32 µM (≈ 4.9 µg/mL) | 62.5 µM (≈ 9.57 µg/mL) | – | 125 µM (≈ 19.1 µg/mL) | > 1000 µM | –
12 | NNC(=O)c1ccncc1 [ISONIAZID] | 8 µM (≈ 1.1 µg/mL) | > 250 µM | > 250 µM | 8 µM (≈ 1.1 µg/mL) | > 250 µM | 1 µM (≈ 0.137 µg/mL) | 4 µM (≈ 0.549 µg/mL) | 0.5 µM (≈ 0.0686 µg/mL) | – | > 250 µM | > 250 µM | –
